Assay results from ChEMBL document CHEMBL4715796, “Discovery of Chromane Containing Hepatitis C Virus (HCV) NS5A Inhibitors with Improved Potency against Resistance-Associated Variants” (J Med Chem, 2016).

Key:
Format in all cases: cell-based
[1] = system: T1, Nonstructural protein 5A (Hepatitis C virus), Q5L478 [Y93H]; assay: Inhibition of NS5A Y93H mutant in Hepatitis C virus subtype 1a infected in human HuH7 cells assessed as reduction in viral replication by luciferase reporter gene assay; details: Huh-7
T1 sequence (whole entry): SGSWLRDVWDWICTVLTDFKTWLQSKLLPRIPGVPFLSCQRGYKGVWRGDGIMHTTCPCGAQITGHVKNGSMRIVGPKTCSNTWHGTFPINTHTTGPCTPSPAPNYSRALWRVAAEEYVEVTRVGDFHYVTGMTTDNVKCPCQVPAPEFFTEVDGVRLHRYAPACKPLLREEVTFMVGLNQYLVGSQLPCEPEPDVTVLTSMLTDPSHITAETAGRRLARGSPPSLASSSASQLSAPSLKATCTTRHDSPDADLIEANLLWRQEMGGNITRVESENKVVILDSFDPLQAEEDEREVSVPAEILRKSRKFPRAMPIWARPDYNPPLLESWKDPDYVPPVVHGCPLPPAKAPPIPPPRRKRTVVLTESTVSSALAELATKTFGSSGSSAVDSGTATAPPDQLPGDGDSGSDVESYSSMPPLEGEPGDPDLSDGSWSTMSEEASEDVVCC
Outline: (§1)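 NS5A resistance variants engineered into GT1a-H77 or GT1b-Con1 replicons. Each variant replicon is transfected transiently by electroporation into a Huh7-derived cell line. Percent inhibition is taken from the drop in luciferase signal at each compound concentration, and EC90 is calculated from these. Values are means of at least two experiments.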

Huh-7 [2] = assay: Inhibition of NS5A in Hepatitis C virus subtype 3a infected in human HuH7 cells assessed as reduction in viral replication by luciferase reporter gene assay
Outline: (§2)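 Transient replicon assay with GT1a-H77, GT1b-Con1 or chimeric replicons, electroporated into a Huh7-derived cell line. Percent inhibition of replication, read as a drop in luciferase signal, was calculated at each concentration to give EC90. Values are means of at least two experiments.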

Huh-7 [3] = assay: Inhibition of NS5A in Hepatitis C virus subtype 2b infected in human HuH7 cells assessed as reduction in viral replication by luciferase reporter gene assay; outline: as §2
Huh-7 [4] = assay: Inhibition of NS5A in Hepatitis C virus subtype 1a infected in human HuH7 cells assessed as reduction in viral replication by luciferase reporter gene assay; outline: as §2
[5] = system: Nonstructural protein 5A (Hepatitis C virus), Q5L478 [UNDEFINED MUTATION]; assay: Inhibition of NS5A L31V mutant in Hepatitis C virus subtype 1a infected in human HuH7 cells assessed as reduction in viral replication by luciferase reporter gene assay; details: Huh-7; outline: as §1
Huh-7 [6] = assay: Inhibition of NS5A in Hepatitis C virus subtype 4a infected in human HuH7 cells assessed as reduction in viral replication by luciferase reporter gene assay; outline: as §2
Huh-7 [7] = assay: Inhibition of NS5A in Hepatitis C virus subtype 1b infected in human HuH7 cells assessed as reduction in viral replication by luciferase reporter gene assay; outline: as §2

COC(=O)N[C@H](C(=O)N1CCC[C@H]1c1ncc(-c2cc(F)c3c(c2)OC(c2ccc4c(c2)CC[C@@H](C)O4)n2c-3cc3cc(-c4cnc([C@@H]5CCCN5C(=O)[C@@H](NC(=O)OC)C(C)C)[nH]4)ccc32)[nH]1)C(C)C (stereo not given in full)
EC90 [1]: 2 nM | EC90 (Huh-7 [2]): 0.02 nM | EC90 (Huh-7 [3]): 7 nM | EC90 (Huh-7 [4]): 0.005 nM

COC(=O)N[C@H](C(=O)N1CCC[C@H]1c1ncc(-c2cc(F)c3c(c2)OC(c2cccc4ccccc24)n2c-3cc3cc(-c4cnc([C@@H]5CCCN5C(=O)[C@@H](NC(=O)OC)C(C)C)[nH]4)ccc32)[nH]1)C(C)C (stereo not given in full)
EC90 [5]: 0.09 nM | EC90 [1]: 32 nM | EC90 (Huh-7 [2]): 0.1 nM | EC90 (Huh-7 [3]): 31 nM | EC90 (Huh-7 [4]): 0.01 nM

COC(=O)N[C@H](C(=O)N1CCC[C@H]1c1ncc(-c2cc(F)c3c(c2)OC(c2ccc4c(c2)CCC(C)(C)O4)n2c-3cc3cc(-c4cnc([C@@H]5CCCN5C(=O)[C@@H](NC(=O)OC)C(C)C)[nH]4)ccc32)[nH]1)C(C)C (stereo not given in full)
EC90 [1]: 0.9 nM | EC90 (Huh-7 [2]): 0.03 nM | EC90 (Huh-7 [3]): 2 nM | EC90 (Huh-7 [4]): 0.005 nM

COC(=O)N[C@H](C(=O)N1CCC[C@H]1c1ncc(-c2cc(F)c3c(c2)OC(c2ccc4c(c2)OCCC4(F)F)n2c-3cc3cc(-c4cnc([C@@H]5CCCN5C(=O)[C@@H](NC(=O)OC)C(C)C)[nH]4)ccc32)[nH]1)C(C)C (stereo not given in full)
EC90 [5]: 0.01 nM | EC90 [1]: 0.7 nM | EC90 (Huh-7 [6]): 0.002 nM | EC90 (Huh-7 [2]): 0.007 nM | EC90 (Huh-7 [3]): 0.2 nM | EC90 (Huh-7 [7]): 0.002 nM | EC90 (Huh-7 [4]): 0.002 nM

COC(=O)N[C@H](C(=O)N1CCC[C@H]1c1ncc(-c2cc(F)c3c(c2)OC(c2ccc4c(c2)OC(C)(C)CC4)n2c-3cc3cc(-c4cnc([C@@H]5CCCN5C(=O)[C@@H](NC(=O)OC)C(C)C)[nH]4)ccc32)[nH]1)C(C)C (stereo not given in full)
EC90 [1]: 1 nM | EC90 (Huh-7 [2]): 0.02 nM | EC90 (Huh-7 [3]): 2 nM | EC90 (Huh-7 [4]): 0.005 nM

COC(=O)N[C@H](C(=O)N1CCC[C@H]1c1ncc(-c2cc(F)c3c(c2)OC(c2ccc4cccnc4c2)n2c-3cc3cc(-c4cnc([C@@H]5CCCN5C(=O)[C@@H](NC(=O)OC)C(C)C)[nH]4)ccc32)[nH]1)C(C)C (stereo not given in full)
EC90 [5]: 0.2 nM | EC90 [1]: 4 nM | EC90 (Huh-7 [2]): 0.3 nM | EC90 (Huh-7 [3]): 3 nM | EC90 (Huh-7 [4]): 0.01 nM

COC(=O)N[C@H](C(=O)N1CCC[C@H]1c1ncc(-c2cc(F)c3c(c2)OC(c2ccc4c(c2)OCC(=O)N4)n2c-3cc3cc(-c4cnc([C@@H]5CCCN5C(=O)[C@@H](NC(=O)OC)C(C)C)[nH]4)ccc32)[nH]1)C(C)C (stereo not given in full)
EC90 [1]: 32 nM | EC90 (Huh-7 [2]): 0.4 nM | EC90 (Huh-7 [3]): 22 nM | EC90 (Huh-7 [4]): 0.01 nM

COC(=O)N[C@H](C(=O)N1CCC[C@H]1c1ncc(-c2cc(F)c3c(c2)OC(c2ccc4c(c2)O[C@H](C)CC4)n2c-3cc3cc(-c4cnc([C@@H]5CCCN5C(=O)[C@@H](NC(=O)OC)C(C)C)[nH]4)ccc32)[nH]1)C(C)C (stereo not given in full)
EC90 [5]: 0.02 nM | EC90 [1]: 0.7 nM | EC90 (Huh-7 [6]): 0.005 nM | EC90 (Huh-7 [2]): 0.01 nM | EC90 (Huh-7 [3]): 0.9 nM | EC90 (Huh-7 [7]): 0.005 nM | EC90 (Huh-7 [4]): 0.003 nM

COC(=O)N[C@H](C(=O)N1CCC[C@H]1c1ncc(-c2cc(F)c3c(c2)OC(c2ccc4c(c2)OCC4)n2c-3cc3cc(-c4cnc([C@@H]5CCCN5C(=O)[C@@H](NC(=O)OC)C(C)C)[nH]4)ccc32)[nH]1)C(C)C (mixture of isomers)
EC90 [5]: 0.5 nM | EC90 [1]: 6 nM | EC90 (Huh-7 [2]): 0.1 nM | EC90 (Huh-7 [3]): 3 nM | EC90 (Huh-7 [4]): 0.02 nM

COC(=O)N[C@H](C(=O)N1CCC[C@H]1c1ncc(-c2cc(F)c3c(c2)OC(c2ccc4c(c2)OCC(=O)N4C)n2c-3cc3cc(-c4cnc([C@@H]5CCCN5C(=O)[C@@H](NC(=O)OC)C(C)C)[nH]4)ccc32)[nH]1)C(C)C (stereo not given in full)
EC90 [1]: 3 nM | EC90 (Huh-7 [2]): 0.01 nM | EC90 (Huh-7 [3]): 2 nM | EC90 (Huh-7 [4]): 0.002 nM

COC(=O)N[C@H](C(=O)N1CCC[C@H]1c1ncc(-c2cc(F)c3c(c2)OC(c2ccc4c(c2)O[C@@H](C)CC4)n2c-3cc3cc(-c4cnc([C@@H]5CCCN5C(=O)[C@@H](NC(=O)OC)C(C)C)[nH]4)ccc32)[nH]1)C(C)C (stereo not given in full)
EC90 [5]: 0.04 nM | EC90 [1]: 0.9 nM | EC90 (Huh-7 [6]): 0.007 nM | EC90 (Huh-7 [2]): 0.009 nM | EC90 (Huh-7 [3]): 0.7 nM | EC90 (Huh-7 [7]): 0.005 nM | EC90 (Huh-7 [4]): 0.007 nM

COC(=O)N[C@H](C(=O)N1CCC[C@H]1c1ncc(-c2cc(F)c3c(c2)OC(c2ccc4c(c2)CC[C@H](C)O4)n2c-3cc3cc(-c4cnc([C@@H]5CCCN5C(=O)[C@@H](NC(=O)OC)C(C)C)[nH]4)ccc32)[nH]1)C(C)C (stereo not given in full)
EC90 [1]: 3 nM | EC90 (Huh-7 [2]): 0.01 nM | EC90 (Huh-7 [3]): 7 nM | EC90 (Huh-7 [4]): 0.004 nM

COC(=O)N[C@H](C(=O)N1CCC[C@H]1c1ncc(-c2cc(F)c3c(c2)OC(c2ccc4c(c2)COCC4)n2c-3cc3cc(-c4cnc([C@@H]5CCCN5C(=O)[C@@H](NC(=O)OC)C(C)C)[nH]4)ccc32)[nH]1)C(C)C (stereo not given in full)
EC90 [1]: 2 nM | EC90 (Huh-7 [2]): 0.02 nM | EC90 (Huh-7 [3]): 4 nM | EC90 (Huh-7 [4]): 0.003 nM

COC(=O)N[C@H](C(=O)N1CCC[C@H]1c1ncc(-c2cc(F)c3c(c2)OC(c2ccc4ccccc4c2)n2c-3cc3cc(-c4cnc([C@@H]5CCCN5C(=O)[C@@H](NC(=O)OC)C(C)C)[nH]4)ccc32)[nH]1)C(C)C (stereo not given in full)
EC90 [5]: 0.2 nM | EC90 [1]: 7 nM | EC90 (Huh-7 [2]): 0.04 nM | EC90 (Huh-7 [3]): 1 nM | EC90 (Huh-7 [4]): 0.02 nM

COC(=O)N[C@H](C(=O)N1CCC[C@H]1c1ncc(-c2cc(F)c3c(c2)OC(c2ccc4c(c2)CCCO4)n2c-3cc3cc(-c4cnc([C@@H]5CCCN5C(=O)[C@@H](NC(=O)OC)C(C)C)[nH]4)ccc32)[nH]1)C(C)C (stereo not given in full)
EC90 [1]: 4 nM | EC90 (Huh-7 [2]): 0.02 nM | EC90 (Huh-7 [3]): 7 nM | EC90 (Huh-7 [4]): 0.003 nM

COC(=O)N[C@H](C(=O)N1CCC[C@H]1c1ncc(-c2cc(F)c3c(c2)OC(c2ccc4c(c2)OCO4)n2c-3cc3cc(-c4cnc([C@@H]5CCCN5C(=O)[C@@H](NC(=O)OC)C(C)C)[nH]4)ccc32)[nH]1)C(C)C (stereo not given in full)
EC90 [5]: 0.2 nM | EC90 [1]: 4 nM | EC90 (Huh-7 [2]): 1 nM | EC90 (Huh-7 [3]): 3 nM | EC90 (Huh-7 [4]): 0.008 nM

COC(=O)N[C@H](C(=O)N1CCC[C@H]1c1ncc(-c2cc(F)c3c(c2)OC(c2ccc4c(c2)CCCC4)n2c-3cc3cc(-c4cnc([C@@H]5CCCN5C(=O)[C@@H](NC(=O)OC)C(C)C)[nH]4)ccc32)[nH]1)C(C)C (stereo not given in full)
EC90 [1]: 2 nM | EC90 (Huh-7 [2]): 0.01 nM | EC90 (Huh-7 [3]): 2 nM | EC90 (Huh-7 [4]): 0.005 nM

COC(=O)N[C@H](C(=O)N1CCC[C@H]1c1ncc(-c2cc(F)c3c(c2)OC(c2ccc4c(c2)CC2CC2(C)O4)n2c-3cc3cc(-c4cnc([C@@H]5CCCN5C(=O)[C@@H](NC(=O)OC)C(C)C)[nH]4)ccc32)[nH]1)C(C)C (mixture of isomers)
EC90 [1]: 1 nM | EC90 (Huh-7 [2]): 0.03 nM | EC90 (Huh-7 [3]): 5 nM | EC90 (Huh-7 [4]): 0.005 nM

COC(=O)N[C@H](C(=O)N1CCC[C@H]1c1ncc(-c2cc(F)c3c(c2)OC(c2ccc4c(c2)OC(F)(F)O4)n2c-3cc3cc(-c4cnc([C@@H]5CCCN5C(=O)[C@@H](NC(=O)OC)C(C)C)[nH]4)ccc32)[nH]1)C(C)C (stereo not given in full)
EC90 [5]: 0.5 nM | EC90 [1]: 8 nM | EC90 (Huh-7 [2]): 0.1 nM | EC90 (Huh-7 [3]): 5 nM | EC90 (Huh-7 [4]): 0.004 nM

COC(=O)N[C@H](C(=O)N1CCC[C@H]1c1ncc(-c2cc(F)c3c(c2)OC(c2ccc4c(c2)COC4)n2c-3cc3cc(-c4cnc([C@@H]5CCCN5C(=O)[C@@H](NC(=O)OC)C(C)C)[nH]4)ccc32)[nH]1)C(C)C (stereo not given in full)
EC90 [1]: 5 nM | EC90 (Huh-7 [2]): 0.02 nM | EC90 (Huh-7 [3]): 2 nM | EC90 (Huh-7 [4]): 0.003 nM
